Screening results: PubChem, several laboratories
Only some compounds are listed: those with a hit (about 2.1% of all), similar ones and a draw of the others.
SMARCA2 activ: increases SMARCA2 function in MMTV reporter cells | MG213 cells, MMTV-luciferase reporter, dexamethasone, overnight | activation, % at 9.1 µM | actives 1% (n = 370,000); in the data active means activation above about 7.8%;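 further: 0% = vehicle wells and 100% = reference activator wells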
MC4R antag cAMP: antagonists of human melanocortin 4 receptor (MC4R). actives 0.48% (n = 360,000). inhibition, % at 6.5 µM. P32245. MC4R-expressing cells, MTII-stimulated cAMP, LANCE TR-FRET. AID 540295;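 active means inhibition above its plate's cutoff, the mean of tested wells on that plate plus 3 SD, cut at about 29% in these data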;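 further: 0% = Melanotan II alone and 100% = Melanotan II plus saturating MCL0020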
Target sequence (P32245 whole entry, looked up): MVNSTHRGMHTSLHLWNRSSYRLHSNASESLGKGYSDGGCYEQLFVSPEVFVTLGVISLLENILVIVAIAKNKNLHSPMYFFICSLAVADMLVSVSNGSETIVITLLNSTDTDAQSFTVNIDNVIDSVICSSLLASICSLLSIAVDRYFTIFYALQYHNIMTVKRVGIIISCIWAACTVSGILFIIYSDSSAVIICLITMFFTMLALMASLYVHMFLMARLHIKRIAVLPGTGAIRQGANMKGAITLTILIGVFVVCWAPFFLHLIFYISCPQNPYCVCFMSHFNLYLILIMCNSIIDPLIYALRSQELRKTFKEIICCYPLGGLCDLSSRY
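System: U2OS cells stably expressing human melanocortin 4 receptor (MC4R). Reagent: Melanotan II challenge after compound preincubation. Doses: 6.5 µM. Times: 30-min compound, 1-h challenge, 1-h detection, room temperature. Measured by: TR-FRET with Eu-cAMP and labeled anti-cAMP, 671 nm. Replicates: singlicate.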
F508del corr: CFTR F508del correction in bronchial cells | AID 720511 | CFBE cells, YFP halide quenching; stimulated with forskolin plus potentiator P3; % fluorescence drop versus neutral controls | actives 0.36% (n = 350,000) | activity (quench increase), % at 7.58 µM;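 active means mean added fluorescence quench of at least 8% versus neutral control, with both replicates also reaching 8%; inconclusive means only one of the mean or replicate conditions met; inactive means mean below 8% and not both replicates reaching 8%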;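 further: cells transiently co-express mutant CFTR-F508del with the halide-sensitive YFP; corrector assay measuring rescue of mutant channel to the surface after 24 h compound exposure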
MC4R ag barr: activates human MC4R beta-arrestin recruitment | AID 540308 | U2OS MC4R beta-arrestin complementation, luminescence; percent of melanotan II response, DMSO zero | actives 0.98% (n = 360,000) | activation, % at 8.9 µM;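 active means activation above a per-plate cutoff, the mean activation of sample wells on that plate plus 3 SD, cut at about 8% in these data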
* marks the source's active call; other numbers are inactive results; u = inconclusive; x = not tested or not shown.

SMILES	SMARCA2 activ	MC4R antag cAMP	F508del corr	MC4R ag barr
OC(CNC1CCCCCC1)COc1cccc2ccccc12 (configuration not stated)	-3	2	-1	0
CC(C)NC(=O)Nc1ccc2c(c1)C(=O)N([C@@H](C)CO)C[C@H](C)[C@H](CN(C)Cc1ccc3c(c1)OCO3)OCCCC[C@H](C)O2	x	x	-1	x
Cc1ccc(S(=O)(=O)Nc2ccc3c(c2)C(=O)N([C@H](C)CO)C[C@@H](C)[C@H](CN(C)C)OCCCC[C@@H](C)O3)cc1	x	x	-1	x
O=C1/C(=C/c2cccs2)CCC/C1=C\c1cccs1	5	10	-2	-5
C[C@H]1CN([C@@H](C)CO)C(=O)c2cc(C3=CCCC3)cnc2O[C@H]1CN(C)Cc1ccc(F)cc1	x	x	1	x
O=C(N/N=C/c1cc(Br)cc(Cl)c1O)c1ccc2c(c1)OCO2	2	1	12*	-3
CSc1nc2sc3c(c2c2nnnn12)CCCC3	0	1	x	8.3*
C[C@H](CO)N1C[C@H](C)[C@H](CN(C)C(=O)Nc2ccccc2)Oc2ccc(NC(=O)Nc3ccc4c(c3)OCO4)cc2C1=O	x	x	-1	x
Cn1c(C(=O)c2ccccc2[N+](=O)[O-])nc2ccccc21	-1	1	8.6*	1
C[C@@H]1CN([C@@H](C)CO)C(=O)c2cc(NC(=O)c3ccccc3)ccc2O[C@@H](C)CCCCO[C@@H]1CN(C)C(=O)c1ccccc1	x	x	0	x
Cc1noc(C)c1NC(=O)N[C@H]1CC[C@H](CCNC(=O)C2CCOCC2)O[C@H]1CO	x	x	3	x
CCc1ccc2c(c1)cc(CN(C(=S)Nc1cccc(C)c1)C1CC1)c1nnnn12	-2	-10	3	13*
CCCc1cnc(NCCNCC(O)COc2ccc(Cl)c(Cl)c2)nc1 (configuration not stated)	0	7	0	8.4*
CN(C)c1ccc2c(c1)[C@@H]1C[C@@H](CC(=O)O)O[C@@H](CO)[C@@H]1O2	x	x	-3	x
Cc1cccc(NC(=O)CSc2nnnn2-c2cccnc2)c1	5	-3	x	0
C[C@H]1CN([C@@H](C)CO)C(=O)c2cc(-c3ccc(F)cc3)cnc2O[C@H]1CN(C)Cc1ccc(F)cc1	x	x	-1	x
Cc1c(Cl)cccc1NC(=O)c1cc(-c2ccccc2O)n[nH]1	0	-5	x	9.3*
C[C@H]1CN([C@@H](C)CO)C(=O)c2cc(NC(=O)CCCN(C)C)ccc2O[C@@H]1CN(C)Cc1ccccc1	x	x	-1	x
COc1ccc(/C=C2\SC(N3CCc4ccccc4C3)=NC2=O)cc1	-1	1	0	0
C/C(=N\NC(=O)c1ccoc1C)c1ccc(Cl)s1	5	0	0	0
O=C(O)c1ccc(-c2nc(-c3ccc(Cl)c(Cl)c3)cs2)cc1	x	31*	x	-2
CCCCc1nc(Cl)c(CO)n1Cc1ccc(-c2ccccc2-c2nnn[nH]2)cc1	-5	3	-2	-2
CCN1C(=O)c2cccc3c(N)ccc(c23)C1=O	-2	-51	19*	1
C[C@H]1CN([C@@H](C)CO)S(=O)(=O)c2ccc(C#Cc3cccc(F)c3)cc2O[C@H]1CN(C)C(=O)NC1CCCCC1	x	x	12*	x
COC(=O)[C@H](C)N(Cc1cn(Cc2ccccc2)nn1)S(=O)(=O)c1ccccc1Br	7.8*	x	x	x
SMILES	SMARCA2 activ	MC4R antag cAMP	F508del corr	MC4R ag barr
O=c1cc(-c2ccc(O)c(O)c2)oc2cc(O)cc(O)c12	4	-26	8.0*	1
CN(C)CCCNCCCNC(=O)c1ccccn1	0	10	x	0
CC(C)[C@@H]1CC[C@@H](C)C[C@H]1OC(=O)C[n+]1cc(-c2ccc(Cl)cc2)n2c1CCCCC2	-5	4	-4	59*
Cc1ccc2nc(N(CCCN(C)C)C(=O)c3cc(-c4cccs4)nc4ccccc34)sc2c1	-4	5	1	9.2*
CN(C)C(=O)C[C@H]1C=C[C@@H](NS(=O)(=O)c2ccccc2)[C@@H](CO)O1	x	x	-1	x
CC(=O)Nc1ccc(Nc2nc(C(F)(F)F)nc3c2nnn3Cc2ccccc2Cl)cc1	1	22	u	8.9*
COC(=O)[C@H](Cc1ccccc1)NC(=O)NCCc1ccc(S(N)(=O)=O)cc1	1	1	x	-2
CN(C)CCNC(=O)c1cccc(-c2cnc3c(NC=O)cc(-c4ccc(C(=O)N5CCOCC5)cc4)cn23)c1	-2	-6	1	0
S=c1[nH]ccn1-c1ccccc1Cl	-3	0	0	-1
CCCc1nc(SC2CCCC2)c2c(=O)n(C)c(=O)n(C)c2n1	-1	1	8.1*	0
C[C@@H]1CN([C@H](C)CO)C(=O)c2cc(-c3cccc(C#N)c3)cnc2O[C@@H]1CN(C)C(=O)C1CCC1	x	x	4	x
COc1ccccc1-c1cc(NC(C)=O)c2ncc(-c3ccc(S(C)(=O)=O)cc3)n2c1	-2	11	0	0
CO[C@@H]1CN(C)C(=O)c2ccc(NC(=O)C3CCCCC3)cc2OC[C@@H](C)NC[C@@H]1C	x	x	0	x
O=C(CSc1nc2ccccc2n1-c1ccccc1)Nc1ncc(Cl)cc1Cl	2	6	8.7*	0
COc1ccc(/C=C2\SC(=O)N(CC(=O)Nc3ccc(F)cc3)C2=O)cc1O	-2	11	0	9.2*
COCC(=O)Nc1ccc2c(c1)[C@@H]1C[C@@H](CC(=O)NCc3cccnc3)O[C@@H](CO)[C@@H]1O2	x	x	-1	x
COc1ccccc1N1CCN(S(=O)(=O)c2ccc3nc(-c4ccccc4)[nH]c3c2)CC1	-4	-1	0	1
Cc1ccc2nc(-c3ccc(SCC(=O)Nc4nnc(C)s4)nc3)[nH]c2c1	1	8	x	11*
Cc1ncoc1C(=O)N1CCc2c([nH]c3ccccc23)C1c1ccccc1F (configuration not stated)	0	1	1	-3
CC(C)(C)C1CCC(=NNC(=O)c2ccccc2-n2cccc2)CC1 (configuration not stated)	11*	-6	x	0
COc1cccc(OC)c1-c1nn2c(-c3cc(-c4ccccc4)n[nH]3)nnc2s1	1	-5	x	36*
O=C(Cc1ccccc1)N1CC(=O)N2[C@H](CO)[C@@H](c3ccc(-c4ccccc4)cc3)[C@@H]2C1	x	x	12*	x
CCC1CCc2sc(C(=O)NCC3CCCO3)cc2C1 (configuration not stated)	7.9*	19	1	-2
CCCNC(=O)N1[C@H](CO)[C@H](c2ccccc2)[C@H]1CNC(C)=O	x	x	1	x
O=C(Cc1cccs1)Nc1nnc(SCC(=O)NC2CCCCC2)s1	-3	-3	x	-1
SMILES	SMARCA2 activ	MC4R antag cAMP	F508del corr	MC4R ag barr
COc1cc(NC(=O)c2cc3ccccc3o2)c(OC)cc1Br	1	2	x	20*
C#CCOCCOCCOCCNc1nc(N2CCN(C(=O)CCCCCCCCCCNC(=O)[C@H](CO)n3cc(CCCSC)nn3)CC2)nc(N2CCN(C(=O)CCCCCCCCCCNC(=O)[C@H](CCCN=C(N)N)n3cc(C[C@@H](C)CC)nn3)CC2)n1	x	53*	x	0
COC(=O)c1sc2nc(CSc3ccc(Br)cc3)[nH]c(=O)c2c1C	2	11	3	8
Cc1ccc(NS(=O)(=O)c2ccc(NC(=O)c3cccs3)cc2)c(C)c1	-4	-10	x	-1
COc1ccccc1CN1C(=O)c2ccncc2C1=O	x	2	1	-2
CCC(=O)Nc1ccc2c(c1)C(=O)N(C)[C@H]1CC[C@@H](CC(=O)NCCc3ccccc3)O[C@H]1CO2	x	x	0	x
